Assays:
A-431 = experiment: Growth inhibition of human A431 cells after 72 hrs by MTT assay; type: functional; details: A-431, 72 h
Procedure, shortened: (§1)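 Cells kept in DMEM with 10% FBS, glutamine, penicillin/streptomycin at 37 °C, 5% CO2; plated in duplicate at 2500–4000 cells/well, dosed 24 h later during log growth. After 72 h drug exposure, MTT read at 540 nm. […] Assays in triplicate, standard error reported.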

HT-29 = experiment: Growth inhibition of human HT-29 cells after 72 hrs by MTT assay; type: functional; details: HT-29, 72 h; procedure, shortened: as §1
A2780 = experiment: Growth inhibition of human A2780 cells after 72 hrs by MTT assay; type: functional; details: A2780, 72 h; procedure, shortened: as §1
[1] = Growth inhibition of human SJ-G2 cells after 72 hrs by MTT assay; type: functional; details: SJ-G2, 72 h; procedure, shortened: as §1
MCF7 = experiment: Growth inhibition of human MCF7 cells after 72 hrs by MTT assay; type: functional; details: MCF7, 72 h; procedure, shortened: as §1
[2] = Growth inhibition of human BE(2)-C cells after 72 hrs by MTT assay; type: functional; procedure, shortened: as §1
[3] = Growth inhibition of mouse SMA cells after 72 hrs by MTT assay; type: functional; procedure, shortened: as §1
DU-145 = experiment: Growth inhibition of human DU145 cells after 72 hrs by MTT assay; type: functional; details: DU-145, 72 h; procedure, shortened: as §1
[4] = Growth inhibition of human U87 cells after 72 hrs by MTT assay; type: functional, U-87MG ATCC; details: U-87 MG; procedure, shortened: as §1
[5] = Growth inhibition of human MIA cells after 72 hrs by MTT assay; type: functional; procedure, shortened: as §1
[6] = Growth inhibition of human H460 cells after 72 hrs by MTT assay; type: functional; details: NCI-H460, 72 h; procedure, shortened: as §1

Compound | GI50 (A-431) | GI50 (HT-29) | GI50 (A2780) | GI50 [1] | GI50 (MCF7) | GI50 [2] | GI50 [3] | GI50 (DU-145) | GI50 [4] | GI50 [5] | GI50 [6]
CCCc1cc(=O)c2c(C)cc3c(c2o1)C(=O)c1c(O)cccc1C3=O | 1.6 µM | 3.2 µM | 2.4 µM | 1.7 µM | 1.8 µM | 1.8 µM | 1.5 µM | 1.2 µM | 2.8 µM | 1.7 µM | 1.4 µM
CCc1cc(=O)c2c(C)cc3c(c2o1)C(=O)c1c(OC(C)C)cccc1C3=O | 5.7 µM | 4.8 µM | 5.8 µM | 16 µM | 4.3 µM | 2.2 µM | 3.9 µM | 1.9 µM | 8.7 µM | 3.4 µM | 6.9 µM
Cc1cc2c(c3oc(CCC(F)(F)F)cc(=O)c13)C(=O)c1c(O)cccc1C2=O | 0.51 µM | 0.94 µM | 0.34 µM | 0.49 µM | 0.28 µM | 0.2 µM | 0.48 µM | 0.29 µM | 2.9 µM | 0.28 µM | 0.87 µM
Cc1cc2c(c3oc(=O)c(CCCCl)cc13)C(=O)c1c(OC(C)C)cccc1C2=O | 17 µM | 15 µM | 21 µM | 15 µM | 19 µM | 33 µM | 19 µM | 20 µM | 16 µM | 20 µM | 19 µM
CCC(C)(OCc1ccccc1)c1cc2c(C)cc3c(c2oc1=O)C(=O)c1c(O)cccc1C3=O (centres undefined) | 4 µM | 5.6 µM | 7 µM | 3.9 µM | 5.3 µM | 6.7 µM | 6.1 µM | 8.8 µM | 14 µM | 3.9 µM | 5.1 µM
C=C(C)c1cc(=O)c2c(C)cc3c(c2o1)C(=O)c1c(O)cccc1C3=O | 1.8 µM | 1.6 µM | 1.6 µM | 4.7 µM | 1.4 µM | 5.9 µM | 1.7 µM | 1.5 µM | 3.4 µM | 2 µM | 3.9 µM
Cc1cc2c(c3oc(CCCCl)cc13)C(=O)c1c(OC(C)C)cccc1C2=O | 23 µM | 18 µM | 11 µM | 25 µM | 13 µM | 43 µM | 22 µM | 25 µM | 18 µM | 34 µM | 27 µM
Cc1cc2c(c3oc(=O)c(C(C)(C)O)cc13)C(=O)c1c(OC(C)C)cccc1C2=O | 19 µM | 30 µM | 28 µM | 14 µM | 20 µM | 27 µM | 30 µM | 40 µM | 30 µM | 23 µM | 22 µM
CCCc1cc(=O)c2c(C)cc3c(c2o1)C(=O)c1c(OC)cccc1C3=O | 6.6 µM | 5.5 µM | 6.4 µM | 5.3 µM | 6.4 µM | 6.1 µM | 6 µM | 5.3 µM | 6.4 µM | 7.1 µM | 5.3 µM
Cc1cc2c(c3oc(=O)c(CCCC#N)cc13)C(=O)c1c(O)cccc1C2=O | 12 µM | 14 µM | 10 µM | 22 µM | 12 µM | 11 µM | 9.8 µM | 3.2 µM | 11 µM | 15 µM | 9 µM
CC(=O)c1cc2c(C)cc3c(c2o1)C(=O)c1c(O)cccc1C3=O | 4.8 µM | 4.7 µM | 2 µM | 1.8 µM | 2.1 µM | 2.9 µM | 1.5 µM | 2 µM | 5.5 µM | 9.5 µM | 9.6 µM
Cc1cc2c(c3oc(CCCC#N)cc13)C(=O)c1c(O)cccc1C2=O | 13 µM | 1.9 µM | 6.5 µM | 32 µM | 4.7 µM | 0.99 µM | 5.4 µM | 0.46 µM | 11 µM | 2.6 µM | 15 µM
Cc1cc2c(c3oc(=O)cc(CCCCl)c13)C(=O)c1c(OC(C)C)cccc1C2=O | 12 µM | 24 µM | 12 µM | 27 µM | 8.8 µM | 27 µM | 16 µM | 24 µM | 12 µM | 17 µM | 25 µM
CCCCCC(=O)c1cc2c(C)cc3c(c2o1)C(=O)c1c(OC(C)C)cccc1C3=O | 1.4 µM | 0.88 µM | 2.3 µM | 4.2 µM | 2 µM | 0.75 µM | 1.8 µM | 0.85 µM | 4.2 µM | 1.1 µM | 6.8 µM

Reference: ChEMBL document CHEMBL3596100, “The synthesis and biological activity of novel anthracenone-pyranones and anthracenone-furans” (Bioorg Med Chem, 2015)
